The values below come from ChEMBL document CHEMBL1125005, “Synthesis, biological profile, and quantitative structure-activity relationship of a series of novel 3-hydroxy-3-methylglutaryl coenzyme A reductase inhibitors” (J Med Chem, 1990).

Where only a bound is given, the exact number is not on record here.

For assay [1], the target named is T1, 3-hydroxy-3-methylglutaryl-coenzyme A reductase (Rattus norvegicus, UniProt P51639).
T1 sequence (P51639 whole entry): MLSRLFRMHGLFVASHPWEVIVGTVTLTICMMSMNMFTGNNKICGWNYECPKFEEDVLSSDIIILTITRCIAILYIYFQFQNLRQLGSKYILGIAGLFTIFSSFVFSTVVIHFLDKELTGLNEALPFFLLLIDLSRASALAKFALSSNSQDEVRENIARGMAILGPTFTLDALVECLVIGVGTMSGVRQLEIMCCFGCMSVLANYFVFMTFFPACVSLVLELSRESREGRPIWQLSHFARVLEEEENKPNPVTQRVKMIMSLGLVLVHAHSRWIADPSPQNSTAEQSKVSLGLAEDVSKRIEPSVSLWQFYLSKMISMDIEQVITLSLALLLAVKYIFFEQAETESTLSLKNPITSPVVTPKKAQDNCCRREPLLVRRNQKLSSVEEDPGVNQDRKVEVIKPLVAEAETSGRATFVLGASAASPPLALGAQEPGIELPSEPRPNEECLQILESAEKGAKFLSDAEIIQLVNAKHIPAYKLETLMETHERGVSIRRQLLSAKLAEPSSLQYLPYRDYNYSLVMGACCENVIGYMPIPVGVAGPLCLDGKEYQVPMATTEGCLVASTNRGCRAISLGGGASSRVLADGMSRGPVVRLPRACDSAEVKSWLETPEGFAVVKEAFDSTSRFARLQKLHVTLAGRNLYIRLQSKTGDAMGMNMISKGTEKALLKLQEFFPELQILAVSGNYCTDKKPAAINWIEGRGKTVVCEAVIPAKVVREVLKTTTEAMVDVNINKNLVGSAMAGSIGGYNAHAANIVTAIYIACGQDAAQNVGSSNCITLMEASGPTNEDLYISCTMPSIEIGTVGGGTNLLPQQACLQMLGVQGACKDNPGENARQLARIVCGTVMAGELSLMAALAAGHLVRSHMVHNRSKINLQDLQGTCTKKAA
The experiment in a line: In vitro inhibitory activity was measured against rat liver HMG-CoA reductase. A digest of the protocol:
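Enzyme: intact, fully activated rat liver microsomal HMG-CoA reductase, 50–100 μg protein in buffer A (50 mM imidazole HCl, 250 mM NaCl, 1 mM EDTA, 1 mM EGTA, 5 mM DTT, pH 7.2). Preincubated with inhibitor for 10 min at 37 °C. d,l-[3-14C]HMG-CoA (0.33 mM) and NADPH (3.0 mM) then added. [14C]mevalonate formation measured. IC50 from linear regression of % inhibition vs log concentration, ≥4 dilutions in duplicate.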

Assay [2] has as its target T1, 3-hydroxy-3-methylglutaryl-coenzyme A reductase. The experiment in a line: (§1) In vitro inhibitory activity was measured against rat liver HMG-CoA reductase using [2-14C]-acetate incorporation. A digest of the protocol: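 Parenchymal hepatocytes from chow-fed male Wistar rats (180–280 g), collagenase-perfused, viability >95%. Cells held at 100 mg wet weight/2.0 mL in MEM with bicarbonate/HEPES, pH 7.4, 2% BSA, under 95% O2/5% CO2. Preincubated with inhibitor for 15 min, with DMSO at 0.5% final for lactones. [2-14C]acetate then added for 60 min at 37 °C. 14C in 3β-hydroxysterols counted. IC50 by regression from ≥4 concentrations; mean of n experiments.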

The species named for assay [3] is Rattus norvegicus. The experiment in a line: In vitro inhibitory potency for cholesterol synthesis was measured in rat ileum. It counts as functional.
The species named for assay [4] is Rattus norvegicus. The experiment in a line: In vitro inhibitory potency for cholesterol synthesis was measured in rat adrenals. The class given is functional, Adrenal gland.
For assay [5], the species on record is Rattus norvegicus. The experiment in a line: In vitro inhibitory potency for cholesterol synthesis was measured in rat spleen. It counts as functional. Put shortly: (§2)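 Rat spleen and testes cell dispersions, prepared nonenzymatically. Na-salt inhibitors were preincubated with cells for 15 min under the hepatocyte conditions. [14C]acetate (45–55 μCi per μmol, 5 μCi per mL) was then incorporated for 60 min. Sterol IC50 is reported as a ratio to the IC50 in rat hepatocytes.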

The species named for the next assay is Bos taurus. The experiment in a line: In vitro inhibitory potency for cholesterol synthesis was measured in bovine lens epithelial cell cultures.
The species named for assay [6] is Rattus norvegicus. In words: In vitro inhibitory potency for cholesterol synthesis was measured in rat testes. The class given is functional, Testis. Put shortly: as §2
Assay [7] deals with T2, 3-hydroxy-3-methylglutaryl-coenzyme A reductase (Rattus norvegicus) (UniProt P51639).
T2 sequence (whole entry): T1 sequence (P51639 whole entry)
The experiment in a line: The compound was tested for the relative potency with respect to standard compound BMY-21950.

Assay [8] addresses T1, 3-hydroxy-3-methylglutaryl-coenzyme A reductase. Described as §1. Put shortly: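 Parenchymal hepatocytes from chow-fed male Wistar rats (180–280 g), collagenase-perfused, viability >95%. Cells held at 100 mg wet weight/2.0 mL in MEM with bicarbonate/HEPES, pH 7.4, 2% BSA, under 95% O2/5% CO2. Preincubated with inhibitor for 15 min, with DMSO at 0.5% final for lactones. [2-14C]acetate then added for 60 min at 37 °C. 14C in 3β-hydroxysterols counted.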
This is another data set of the same source.

In general, IC50 refers to the concentration that gives 50% inhibition. The compound `Cn1nnnc1C(/C=C/[C@@H](O)C[C@@H](O)CC(=O)O)=C(c1ccc(F)cc1)c1ccc(F)cc1` (stereo in doubt; 48) showed a half-inhibitory concentration (IC50) in assay [1] greater than 300000 nM.

With `Cn1nnnc1C(/C=C/[C@@H](O)C[C@@H](O)CC(=O)[O-])=C(c1ccc(F)cc1)c1ccc(F)cc1.[Na+]` (stereo in doubt; 3a), the IC50 turned out to be 21 nM in assay [2] and 43 nM in assay [1]. Moreover, the IC50 ratio in the assay filed under Rattus norvegicus [3] is listed as 129; in the assay listed under Rattus norvegicus [4], 76; in the assay filed under Rattus norvegicus [5], 149; in the assay filed under Bos taurus, 144; in the assay listed under Rattus norvegicus [6] it was 86.

In assay [7], `CC(C)(C)n1nnc(C(/C=C/[C@@H](O)C[C@@H](O)CC(=O)O)=C(c2ccc(F)cc2)c2ccc(F)cc2)n1` (stereo in doubt; 49) [listing 1 of 2 here] returned a Relative potency of 1.

For `Cn1nnnc1C(/C=C/[C@@H](O)C[C@@H](O)CC(=O)O)=C(c1ccccc1)c1ccccc1`, the Relative potency in [7] came out at 0.1. Further, in assay [1], inhibition was half-maximal at 190 nM (IC50).

Regarding `CC(C)n1nnc(C(/C=C/[C@@H](O)C[C@@H](O)CC(=O)O)=C(c2ccc(F)cc2)c2ccc(F)cc2)n1`, the Relative potency in assay [7] was less than 6e-05. The same compound registered an IC50 in [1] greater than 300000 nM.

Compound `Cc1cc(C(=C(/C=C/[C@@H](O)C[C@@H](O)CC(=O)O)c2nnnn2C)c2ccc(F)c(C)c2)ccc1F` gave a Relative potency in [7] of 0.12. The compound further yielded an IC50 in assay [1] of 160 nM.

In assay [7], `Cn1nnnc1C(/C=C/[C@@H](O)C[C@@H](O)CC(=O)O)=C(\c1ccccc1)c1ccc(F)cc1` displayed a Relative potency of 0.43. The half-maximal inhibitory concentration (IC50) in [1] amounted to 44 nM.

Consider `O=C(O)C[C@H](O)C[C@H](O)/C=C/C(=C(c1ccc(F)cc1)c1ccc(F)cc1)C1N=NN=N1`, for which the Relative potency in [7] is 0.0058. In addition, the 50% inhibitory concentration (IC50) in assay [1] is 330 nM.

In assay [7], `CC(C)C(/C=C/[C@@H](O)C[C@@H](O)CC(=O)O)=C(c1ccc(F)cc1)c1ccc(F)cc1` registered a Relative potency of 0.095. Also, inhibition in [1] was half-maximal at 230 nM (IC50).

`Cc1ccc(C(=C(/C=C/[C@@H](O)C[C@@H](O)CC(=O)O)c2nnnn2C)c2ccc(C)cc2F)c(F)c1` came in with a Relative potency in [7] of 0.032. In [1], this compound showed an IC50 of 580 nM.

Turning to `CC(/C=C/[C@@H](O)C[C@@H](O)CC(=O)O)=C(c1ccc(F)cc1)c1ccc(F)cc1`, the Relative potency in [7] was 0.0024. The IC50 in [1] was 7900 nM.

In assay [7], `N#CC(/C=C/[C@@H](O)C[C@@H](O)CC(=O)O)=C(c1ccc(F)cc1)c1ccc(F)cc1` had a Relative potency of 0.0024. Inhibition in [1] was half-maximal at 8000 nM (IC50).

`Cn1nnc(C(/C=C/[C@@H](O)C[C@@H](O)CC(=O)O)=C(c2ccc(F)cc2)c2ccc(F)cc2)n1` gave a Relative potency in [7] of 0.00063. For the same compound, the IC50 in assay [1] amounted to 30000 nM.

As to `CC[C@H](C)C(=O)O[C@H]1C[C@@H](C)C=C2C=C[C@H](C)[C@H](CC[C@@H]3C[C@@H](O)CC(=O)O3)[C@H]21` [LOVASTATIN], the Relative potency in assay [7] was 0.71. Also, the IC50 ratio worked out at 1.2 in the assay listed under Rattus norvegicus [3]; 1 in the assay listed under Rattus norvegicus [4]; 1.2 in the assay filed under Rattus norvegicus [5]; 1.6 in the assay filed under Bos taurus; 1.3 in the assay listed under Rattus norvegicus [6]. The IC50 in assay [8] amounted to 32 nM; in assay [1], 27 nM.

As to `CC(C)(C)n1nnc(C(/C=C/[C@@H](O)C[C@@H](O)CC(=O)O)=C(c2ccc(F)cc2)c2ccc(F)cc2)n1` (stereo in doubt; 47) [listing 1 of 2 here], the Relative potency in [7] turned out to be 0.005.

Turning to `COc1ccc(C(=C(/C=C/[C@@H](O)C[C@@H](O)CC(=O)O)c2nnnn2C)c2ccc(OC)cc2)cc1`, the Relative potency in assay [7] is 0.014. This compound showed an IC50 in [1] of 1400 nM.

`Cc1cc(F)ccc1C(=C(/C=C/[C@@H](O)C[C@@H](O)CC(=O)O)c1nnnn1C)c1ccc(F)cc1C` registered a Relative potency in assay [7] of 0.67. The compound further displayed a concentration for half-maximal inhibition (IC50) in assay [1] of 29 nM.

For `CC(C)n1nnnc1C(C=C=C[C@@H](O)C[C@@H](O)CC(=O)O)=C(c1ccc(F)cc1)c1ccc(F)cc1`, the Relative potency in assay [7] was 0.00015. In [1], this compound registered an IC50 of 130000 nM.

As to `Cc1ccc(C(=C(/C=C/[C@@H](O)C[C@@H](O)CC(=O)O)c2nnnn2C)c2ccc(C)cc2)cc1`, the Relative potency in assay [7] amounted to 0.015. For the same compound, the IC50 in assay [1] stood at 1300 nM.

`CCn1nnnc1C(/C=C/[C@@H](O)C[C@@H](O)CC(=O)O)=C(c1ccc(F)cc1)c1ccc(F)cc1` came in with a Relative potency in assay [7] of 0.017. Besides, the IC50 in assay [1] is 1100 nM.

`Cc1ccc(C(=C(/C=C/[C@@H](O)C[C@@H](O)CC(=O)O)c2nnnn2C)c2ccc(C)cc2C)c(C)c1`: the Relative potency in assay [7] was found to be 0.012. In assay [1], this compound showed an IC50 of 1600 nM.

`CC(C)(C)n1nnc(C(/C=C/[C@@H](O)C[C@@H](O)CC(=O)O)=C(c2ccc(F)cc2)c2ccc(F)cc2)n1` (stereo in doubt; 47) [listing 2 of 2 here] registered a half-maximal inhibitory concentration (IC50) in assay [1] of 3700 nM.

On to `CC(C)n1nnnc1C(/C=C/[C@@H](O)C[C@@H](O)CC(=O)O)=C(c1ccc(F)cc1)c1ccc(F)cc1`, for which, in assay [7], the Relative potency is 0.0014. In assay [1], this compound came in with an IC50 of 14000 nM.

Turning to `CCn1nnc(C(/C=C/[C@@H](O)C[C@@H](O)CC(=O)O)=C(c2ccc(F)cc2)c2ccc(F)cc2)n1`, the Relative potency in [7] is 9.1e-05. The compound also displayed an IC50 in assay [1] of 200000 nM.

On to `CC(C)(C)n1nnc(C(/C=C/[C@@H](O)C[C@@H](O)CC(=O)O)=C(c2ccc(F)cc2)c2ccc(F)cc2)n1` (stereo in doubt; 49) [listing 2 of 2 here], for which the IC50 in [1] amounted to 19 nM.

In assay [7], `Cn1nnnc1C(/C=C/[C@@H](O)C[C@@H](O)CC(=O)O)=C(c1ccc(F)cc1)c1ccc(F)cc1` (stereo in doubt; 3a) showed a Relative potency of 0.43.

With `Cn1nnnc1C(/C=C/[C@@H]1C[C@@H](O)CC(=O)O1)=C(c1ccc(F)cc1)c1ccc(F)cc1`, in [8], the half-maximal inhibitory concentration (IC50) amounted to 24 nM.

Regarding `Cn1nnnc1C(C=C=C[C@@H](O)C[C@@H](O)CC(=O)O)=C(c1ccc(F)cc1)c1ccc(F)cc1`, the Relative potency in assay [7] was determined as 0.0033. This compound had a 50% inhibitory concentration (IC50) in assay [1] of 5700 nM.
